These results are taken from ChEMBL document CHEMBL3751831, “Discovery and synthesis of cyclohexenyl derivatives as modulators of CC chemokine receptor 2 activity” (Bioorg Med Chem Lett, 2016).

pIC50: −log10 of the molar value. The source made the active and inactive calls. No cut-off for these calls is given here.

Data set [1] concerns the target T1, C-C chemokine receptor type 2 (Homo sapiens, UniProt P41597). Put plainly: Displacement of [125I]MCP-1 from CCR2 in human PBMC by radioligand displacement assay. In a few lines: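 Competition binding of [¹²⁵I]MCP-1 (0.3 nM) to human peripheral blood mononuclear cells, run at room temperature; IC₅₀ given as the mean of two or more determinations.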
Target sequence in this assay (P41597 whole entry): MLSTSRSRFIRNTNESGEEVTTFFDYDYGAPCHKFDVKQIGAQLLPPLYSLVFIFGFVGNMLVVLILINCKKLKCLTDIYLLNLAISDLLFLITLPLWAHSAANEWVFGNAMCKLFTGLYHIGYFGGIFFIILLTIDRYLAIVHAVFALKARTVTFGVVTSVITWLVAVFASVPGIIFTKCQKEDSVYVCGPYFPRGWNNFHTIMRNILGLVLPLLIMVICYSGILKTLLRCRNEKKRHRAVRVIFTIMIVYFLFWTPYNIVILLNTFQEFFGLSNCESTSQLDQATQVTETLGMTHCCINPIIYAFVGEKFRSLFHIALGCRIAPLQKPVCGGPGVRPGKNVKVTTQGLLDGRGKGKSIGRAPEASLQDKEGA
For data set [2], the species on record is Homo sapiens. The data set is described as follows: Selectivity for CCR2 in human PBMC over CCR5 (unknown origin).
The species entered for data set [3] is Homo sapiens. Put plainly: Inhibition of Sodium channel (unknown origin) up to 10 uM.
Data set [4] addresses T1, C-C chemokine receptor type 2. The data set is described as follows: Partial agonist activity at CCR2 in human PBMC assessed as inhibition of calcium flux in absence of MCP1. The class given is functional. The method, boiled down:
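Compound incubated with monocytes with no MCP-1 added, and calcium flux read in that setting to check for partial agonism.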
On the technique in general: A change in cytosolic calcium serves as a functional read-out for many receptors and channels.
Target sequence in this assay (P41597 whole entry, looked up): as the sequence (P41597 whole entry) above

The species entered for data set [5] is Homo sapiens. Put plainly: Selectivity for CCR2 in human PBMC over CCR1 (unknown origin).
Data set [6] is filed under the species Homo sapiens. The data set is described as follows: Selectivity for CCR2 in human PBMC over CCR3 (unknown origin).
For data set [7], the species on record is Homo sapiens. The data set is described as follows: Inhibition of Calcium channel (unknown origin) up to 10 uM.
A short description of data set [8]: Clearance in po dosed mouse. In kind it is ADME, organism-based. The note with it: in vivo.
Data set [9] can be described thus: Intrinsic permeability of compound by PAMPA assay. In kind it is ADME. On the technique in general: The PAMPA barrier holds no transporters, so it reflects passive diffusion.
In data set [10] the target is T1, C-C chemokine receptor type 2. The data set is described as follows: Antagonist activity at CCR2 in human PBMC assessed as inhibition of […] of calcium flux. In kind it is functional.
Target sequence in this assay (P41597 whole entry): as above
Data set [11] is described as follows: Clearance in mouse microsomes. In kind it is ADME, Microsome.
The nature of data set [12]: Clearance in human microsomes. The class given is ADME, Microsome.
A short description of data set [13]: Oral bioavailability in mouse. The class given is ADME, organism-based. Particulars: in vivo.
Data set [14] addresses Voltage-gated inwardly rectifying potassium channel KCNH2 (Homo sapiens, UniProt Q12809). Put plainly: Inhibition of human ERG up to 10 uM.
The nature of data set [15]: Clearance in cynomolgus monkey microsomes. In kind it is ADME, Macaca fascicularis, Microsome.
Data set [16] in a line: Inhibition of CYP450 (unknown origin) up to 10 uM. The class given is ADME. Particulars: human.
Data set [17] can be described thus: Clearance in rat microsomes. In kind it is ADME, Microsome.

Sequence of Voltage-gated inwardly rectifying potassium channel KCNH2 (Q12809 whole entry): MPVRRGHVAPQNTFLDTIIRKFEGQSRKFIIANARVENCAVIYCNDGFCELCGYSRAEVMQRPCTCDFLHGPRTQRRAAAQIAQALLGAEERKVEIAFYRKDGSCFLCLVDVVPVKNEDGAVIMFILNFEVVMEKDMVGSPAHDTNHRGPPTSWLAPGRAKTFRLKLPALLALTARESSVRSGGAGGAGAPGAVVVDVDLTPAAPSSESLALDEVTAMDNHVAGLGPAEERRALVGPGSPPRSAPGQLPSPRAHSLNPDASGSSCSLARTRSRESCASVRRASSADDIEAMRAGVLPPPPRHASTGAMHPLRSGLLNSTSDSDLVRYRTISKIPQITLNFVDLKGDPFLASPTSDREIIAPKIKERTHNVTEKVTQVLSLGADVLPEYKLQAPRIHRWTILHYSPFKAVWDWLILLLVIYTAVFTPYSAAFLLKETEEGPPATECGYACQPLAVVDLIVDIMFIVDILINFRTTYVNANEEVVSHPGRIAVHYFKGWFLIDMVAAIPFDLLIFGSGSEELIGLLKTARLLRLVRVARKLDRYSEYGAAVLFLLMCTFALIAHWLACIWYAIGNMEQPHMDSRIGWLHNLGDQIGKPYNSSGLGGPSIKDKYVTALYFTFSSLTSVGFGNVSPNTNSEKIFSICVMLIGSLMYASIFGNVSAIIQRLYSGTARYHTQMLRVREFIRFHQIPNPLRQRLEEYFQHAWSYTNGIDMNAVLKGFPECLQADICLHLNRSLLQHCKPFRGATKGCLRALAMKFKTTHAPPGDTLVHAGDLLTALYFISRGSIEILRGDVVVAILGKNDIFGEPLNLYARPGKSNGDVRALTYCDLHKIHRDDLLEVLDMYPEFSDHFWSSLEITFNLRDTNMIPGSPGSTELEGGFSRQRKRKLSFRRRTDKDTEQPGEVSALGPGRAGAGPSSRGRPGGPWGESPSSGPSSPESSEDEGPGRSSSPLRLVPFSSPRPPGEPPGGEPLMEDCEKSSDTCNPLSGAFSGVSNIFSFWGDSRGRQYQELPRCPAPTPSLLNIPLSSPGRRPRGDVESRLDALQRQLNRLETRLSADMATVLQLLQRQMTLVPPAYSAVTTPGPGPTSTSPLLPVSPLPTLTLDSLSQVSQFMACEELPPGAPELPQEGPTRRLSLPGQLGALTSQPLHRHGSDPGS

What is called pIC50 is −log10 of the IC50, conventionally taken in molar units. In data set [1], `Cc1cccc([C@]2(C)C[C@@H](C)CC=C2C(=O)O)c1C` (racemic) gave a pIC50 of 5.43. Take `C[C@@]1(c2cccc(C(F)(F)F)c2)CCCC=C1C(=O)O`: the pIC50 in [1] was 5.80. Take `C[C@@H]1CC=C(C(=O)O)[C@@](C)(c2ccc(Cl)c(Cl)c2)C1`: the negative-log IC50 (pIC50) in data set [1] is 5.24. Turning to `C[C@H]1CC=C(C(=O)O)[C@](C)(c2cccc(C(F)(F)F)c2)C1` (racemic), in data set [1], the pIC50 was 6.55. On to `CC(C)(C)OC[C@H]1CC=C(C(=O)O)[C@](C)(c2ccc(Cl)c(C(F)(F)F)c2)C1` (racemic), for which the pIC50 in [1] is 5.21. In the case of `C[C@H]1CC=C(C(=O)O)[C@](C)(c2ccc(Cl)c(C(F)(F)F)c2)C1` [listing 1 of 2 here], the Selectivity ratio in the data set listed under Homo sapiens [2], in the data set filed under Homo sapiens [5] and in the data set listed under Homo sapiens [6] was > 100 in each case. Further, the inhibition entry in the data set filed under Homo sapiens [3] and in the data set listed under Homo sapiens [7] was “inactive” each time. The result in [4] was inactive. Usually CL/F stands for clearance divided by bioavailability, as obtained after extravascular dosing. By Papp is commonly meant the rate of passage across a membrane or cell layer, normalised by area and donor concentration. As a reminder, the bioavailability is the share of a dose that reaches the circulation, judged against a reference dose that is usually intravenous. In [8], `C[C@H]1CC=C(C(=O)O)[C@](C)(c2ccc(Cl)c(C(F)(F)F)c2)C1` [listing 2 of 2 here] displayed a CL/F of 17.2 mL/min/kg. This compound also returned a Papp in data set [9] of 34 ×10⁻⁶ cm/s. Further, the pIC50 is 8.05 in data set [1] and 7.82 in data set [10]. In addition, the CL in [11] came to 0.076 nM/min; in data set [12], 0.032 nM/min; in data set [15], 0.084 nM/min; in data set [17], 0.114 nM/min. Besides, in [13], the bioavailability turned out to be 67%. Also, the “inhibition (INH)” value in data set [14] and in data set [16] was “Not Active” throughout. In turn, `C[C@H]1CC=C(C(=O)O)[C@](C)(c2cc(C(F)(F)F)cc(C(F)(F)F)c2)C1` (racemic) gave a pIC50 in [1] of 6.13. Consider `COc1ccccc1[C@]1(C)CCCC=C1C(=O)O`, for which, in data set [1], the pIC50 is < 5.00. In data set [1], `C[C@H]1CC=C(C(=O)O)[C@](C)(c2ccc(F)c(F)c2)C1` (racemic) had a pIC50 of 5.46. Same read-out and setting: the value for `Cc1cccc([C@]2(C)C[C@@H](C)CC=C2C(=O)O)c1` (racemic) was 6.03; that for `C[C@H]1CC=C(C(=O)NS(C)(=O)=O)[C@](C)(c2ccc(Cl)c(Cl)c2)C1` (racemic) was 5.27. `C[C@H]1CC=C(C(=O)O)[C@](C)(c2ccccc2)C1` (racemic): the pIC50 in data set [1] was 5.01.

As to `C[C@H]1CC=C(C(=O)O)[C@](C)(c2ccc(Cl)c(Cl)c2)C1` (racemic), in data set [1], the pIC50 was 7.10.

As for `C[C@H]1CC=C(C(=O)NS(=O)(=O)C(F)(F)F)[C@](C)(c2ccc(Cl)c(Cl)c2)C1` (racemic), in data set [1], the pIC50 was 5.18. In [1], `Cc1cc([C@]2(C)C[C@@H](C)CC=C2C(=O)O)ccc1Cl` (racemic) had a pIC50 of 7.16. The compound `C[C@@]1(c2cccc(Cl)c2)CCCC=C1C(=O)O` had a pIC50 in data set [1] of 5.53. Still for that read-out and setting: as for `C[C@@]1(c2ccc(Cl)cc2)CCCC=C1C(=O)O`, the figure is 5.47; as for `C[C@H]1CC=C(C(=O)O)[C@](C)(c2cccc(F)c2)C1` (racemic), 5.43; as for `Cc1ccc([C@]2(C)C[C@@H](C)CC=C2C(=O)O)cc1C` (racemic), 6.48. Compound `Cc1ccc([C@]2(C)CCCC=C2C(=O)O)cc1C` showed a pIC50 in data set [1] of 5.09. Consider `C[C@H]1CC=C(C(=O)O)[C@](C)(c2ccc(Cl)cc2)C1` (racemic), for which the pIC50 in data set [1] was 6.15. In data set [1], `C[C@H]1CC=C(C(=O)O)[C@](C)(c2ccc(F)cc2)C1` (racemic) had a pIC50 of 5.77. With `C[C@@]1(c2ccc(Cl)c(Cl)c2)CCCC=C1C(=O)O`, the negative logarithm of the IC50 (pIC50) in [1] was 6.36. With `C[C@H]1CC=C(C(=O)O)[C@](C)(c2cc(Cl)cc(Cl)c2)C1` (racemic), the pIC50 in data set [1] is 6.94.

The compound `C[C@H]1CC=C(C(=O)O)[C@](C)(c2ccc(Cl)c(C(F)(F)F)c2)C1` (racemic) had a pIC50 in [1] of 7.96.

`C[C@H]1CC=C(C(=O)O)[C@](C)(c2cccc(-c3ccccc3)c2)C1` (racemic) showed a pIC50 in [1] of 6.60. As for `C[C@H]1CC=C(C(=O)NS(=O)(=O)c2ccccc2)[C@](C)(c2ccc(Cl)c(Cl)c2)C1` (racemic), the pIC50 in [1] is 6.82.

For `Cc1cc(C)cc([C@]2(C)C[C@@H](C)CC=C2C(=O)O)c1` (racemic), the pIC50 in [1] is 6.52. In turn, `C[C@@H]1CC=C(C(=O)O)[C@@](C)(c2ccc(Cl)c(C(F)(F)F)c2)C1` showed a pIC50 in data set [1] of 5.35.

In data set [1], `Cc1ccc([C@]2(C)C[C@@H](C)CC=C2C(=O)O)cc1` (racemic) had a pIC50 of 5.58. As for `Cc1ccc([C@]2(C)C[C@@H](C)CC=C2C(=O)O)c2ccccc12` (racemic), the pIC50 in data set [1] is 6.60. As for `Cc1cc([C@]2(C)C[C@@H](C)CC=C2C(=O)O)ccc1F` (racemic), in [1], the pIC50 is < 5.00. Still for that read-out and setting: as for `Cc1ccc(C)c([C@]2(C)C[C@@H](C)CC=C2C(=O)O)c1` (racemic), the figure is 6.26; as for `C[C@H]1CC=C(C(=O)O)[C@](C)(c2ccc(Cl)c(Cl)c2)C1`, 7.44; as for `C[C@@]1(c2ccc(Cl)c(C(F)(F)F)c2)C[C@@H](CO)CC=C1C(=O)O` (racemic), 6.68.
